Assay results: ChEMBL document CHEMBL3091303, “1,3-Dialkyl-substituted tetrahydropyrimido[1,2-f]purine-2,4-diones as multiple target drugs for the potential treatment of neurodegenerative diseases” (Bioorg Med Chem, 2013)

Legend:
Adenosine receptor A1 [1] = target: T1, Adenosine receptor A1 (Rattus norvegicus, UniProt P25099); assay: Displacement of [3H]CCPA from adenosine A1 receptor in rat brain cortex; format: tissue-based
T1 sequence (P25099 whole entry): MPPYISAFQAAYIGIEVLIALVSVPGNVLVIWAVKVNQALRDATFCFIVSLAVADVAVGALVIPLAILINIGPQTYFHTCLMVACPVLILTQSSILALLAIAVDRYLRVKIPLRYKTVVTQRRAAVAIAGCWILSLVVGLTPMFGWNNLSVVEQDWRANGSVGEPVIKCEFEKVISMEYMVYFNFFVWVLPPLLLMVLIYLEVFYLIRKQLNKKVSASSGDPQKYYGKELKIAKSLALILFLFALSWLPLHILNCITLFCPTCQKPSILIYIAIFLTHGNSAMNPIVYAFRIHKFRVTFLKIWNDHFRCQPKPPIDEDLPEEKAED
Summary of the method: (§1)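 Radioligand binding to rat A1 receptors in rat brain cortical membrane preparations. Values are given as Ki, or as % inhibition of radioligand binding at the indicated concentration.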

[2] = target: T2, Amine oxidase [flavin-containing] B (Homo sapiens, UniProt P27338); assay: Inhibition of human MAO-B
T2 sequence (P27338 whole entry): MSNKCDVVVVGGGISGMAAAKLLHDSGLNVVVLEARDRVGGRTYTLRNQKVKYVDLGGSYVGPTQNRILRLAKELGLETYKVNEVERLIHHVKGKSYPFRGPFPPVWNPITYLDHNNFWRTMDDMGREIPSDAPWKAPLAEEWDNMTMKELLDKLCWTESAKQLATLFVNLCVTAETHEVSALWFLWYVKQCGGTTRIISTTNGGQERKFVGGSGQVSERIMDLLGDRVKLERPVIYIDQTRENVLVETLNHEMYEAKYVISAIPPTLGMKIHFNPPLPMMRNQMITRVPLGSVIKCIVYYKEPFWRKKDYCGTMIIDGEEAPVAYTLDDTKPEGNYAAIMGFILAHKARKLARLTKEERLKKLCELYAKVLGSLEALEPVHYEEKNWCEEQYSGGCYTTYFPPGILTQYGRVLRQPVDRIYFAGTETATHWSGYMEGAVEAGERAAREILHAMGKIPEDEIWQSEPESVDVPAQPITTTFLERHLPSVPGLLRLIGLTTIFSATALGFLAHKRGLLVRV

Adenosine receptor A2a [3] = target: Adenosine receptor A2a (Rattus norvegicus, UniProt P30543); assay: Displacement of [3H]MSX-2 from adenosine A2A receptor in rat brain striatum; format: tissue-based
[4] = target: T3, MAO-A (amine oxidase [flavin-containing] A) (Homo sapiens, UniProt P21397); assay: Inhibition of human MAO-A at 10 uM relative to control
T3 sequence (P21397 whole entry): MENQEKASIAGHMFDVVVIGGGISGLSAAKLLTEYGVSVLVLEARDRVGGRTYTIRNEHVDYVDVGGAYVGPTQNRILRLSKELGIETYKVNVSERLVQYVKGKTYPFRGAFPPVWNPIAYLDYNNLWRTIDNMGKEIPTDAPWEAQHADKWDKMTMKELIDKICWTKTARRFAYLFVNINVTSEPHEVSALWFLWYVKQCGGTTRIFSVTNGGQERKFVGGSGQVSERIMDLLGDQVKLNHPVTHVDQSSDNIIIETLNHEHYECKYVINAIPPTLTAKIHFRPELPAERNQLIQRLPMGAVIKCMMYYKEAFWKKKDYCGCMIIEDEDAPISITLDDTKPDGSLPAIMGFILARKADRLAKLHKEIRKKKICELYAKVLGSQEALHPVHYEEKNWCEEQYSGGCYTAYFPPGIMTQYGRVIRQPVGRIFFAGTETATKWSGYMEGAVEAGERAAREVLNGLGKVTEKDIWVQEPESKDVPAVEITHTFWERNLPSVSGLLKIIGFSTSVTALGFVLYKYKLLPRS
Summary of the method: (§2)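 Human MAO-A and MAO-B inhibition, screened first at a test concentration of 10 µM.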

Adenosine receptor A2b = target: T4, Adenosine receptor A2b (Homo sapiens, UniProt P29275); assay: Displacement of [3H]PSB-603 from human adenosine A2B receptor
T4 sequence (P29275 whole entry): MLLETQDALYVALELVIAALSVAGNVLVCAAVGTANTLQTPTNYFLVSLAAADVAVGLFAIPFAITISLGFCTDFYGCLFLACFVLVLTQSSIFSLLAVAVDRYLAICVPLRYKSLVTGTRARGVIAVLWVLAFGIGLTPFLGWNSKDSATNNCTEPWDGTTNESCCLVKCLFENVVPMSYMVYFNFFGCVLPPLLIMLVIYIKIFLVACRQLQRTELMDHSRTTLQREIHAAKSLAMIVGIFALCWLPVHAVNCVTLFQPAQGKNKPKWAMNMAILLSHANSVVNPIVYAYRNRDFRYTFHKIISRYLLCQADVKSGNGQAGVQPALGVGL

Adenosine receptor A2a [5] = target: Adenosine receptor A2a (Homo sapiens, UniProt P29274); assay: Displacement of [3H]MSX-2 from human adenosine A2A receptor expressed in CHO cells; format: cell-based
Summary of the method: (§3)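 Radioligand binding to human receptors recombinantly expressed in Chinese hamster ovary (CHO) cells. Results are Ki, or % inhibition of radioligand binding at the indicated concentration.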

Adenosine receptor A1 [6] = target: T5, Adenosine receptor A1 (Homo sapiens, UniProt P30542); assay: Displacement of [3H]CCPA from human adenosine A1 receptor expressed in CHO cells; format: cell-based; summary of the method: as §3
T5 sequence (P30542 whole entry): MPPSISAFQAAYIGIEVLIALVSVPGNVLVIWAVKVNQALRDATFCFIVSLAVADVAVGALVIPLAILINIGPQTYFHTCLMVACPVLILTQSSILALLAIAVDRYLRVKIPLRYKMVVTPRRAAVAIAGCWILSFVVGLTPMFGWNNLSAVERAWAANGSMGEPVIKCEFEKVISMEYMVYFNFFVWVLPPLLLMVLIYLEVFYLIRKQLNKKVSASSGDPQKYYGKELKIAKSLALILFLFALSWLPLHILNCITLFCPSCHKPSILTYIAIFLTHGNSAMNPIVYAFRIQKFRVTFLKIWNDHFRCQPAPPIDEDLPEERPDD

Adenosine receptor A3 = target: T6, Adenosine receptor A3 (Homo sapiens, UniProt P0DMS8); assay: Displacement of [3H]PSB-11 from human adenosine A3 receptor expressed in CHO cells; format: cell-based
T6 sequence (P0DMS8 whole entry): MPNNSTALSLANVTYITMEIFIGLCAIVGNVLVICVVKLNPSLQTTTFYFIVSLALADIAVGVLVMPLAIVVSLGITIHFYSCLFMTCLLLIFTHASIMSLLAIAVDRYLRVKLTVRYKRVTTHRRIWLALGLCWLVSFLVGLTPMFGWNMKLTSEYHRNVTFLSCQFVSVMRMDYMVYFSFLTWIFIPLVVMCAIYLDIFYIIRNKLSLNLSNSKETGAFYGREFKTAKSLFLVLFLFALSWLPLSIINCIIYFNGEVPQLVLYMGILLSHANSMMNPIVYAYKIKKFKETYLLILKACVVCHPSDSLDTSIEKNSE

[7] = target: T7, Adenosine receptor A3 (Homo sapiens) (UniProt P0DMS8); assay: Displacement of [3H]PSB-11 from human adenosine A3 receptor expressed in CHO cells relative to control; format: cell-based; parameters: concentration or dose not given beside the values; settings: concentration not given here
T7 sequence (whole entry): T6 sequence (P0DMS8 whole entry)

[8] = target: T8, MAO-B (amine oxidase [flavin-containing] B) (Homo sapiens, UniProt P27338); assay: Inhibition of human MAO-B at 10 uM relative to control; summary of the method: as §2
T8 sequence (P27338 whole entry): T2 sequence (P27338 whole entry)

[9] = target: T9, Amine oxidase [flavin-containing] A (Homo sapiens, UniProt P21397); assay: Inhibition of human MAO-A; summary of the method: as §2
T9 sequence (P21397 whole entry): T3 sequence (P21397 whole entry)

[10] = target: T10, Adenosine receptor A2b (Homo sapiens) (UniProt P29275); assay: Displacement of [3H]PSB-603 from human adenosine A2B receptor relative to control; parameters: concentration or dose not given beside the values; settings: concentration not given here
T10 sequence (whole entry): T4 sequence (P29275 whole entry)

[11] = target: T11, Adenosine receptor A1 (Rattus norvegicus) (UniProt P25099); assay: Displacement of [3H]CCPA from adenosine A1 receptor in rat brain cortex relative to control; format: tissue-based; parameters: concentration or dose not given beside the values; settings: concentration not given here; summary of the method: as §1
T11 sequence (whole entry): T1 sequence (P25099 whole entry)

[12] = target: Adenosine receptor A2a (Rattus norvegicus) (UniProt P30543); assay: Displacement of [3H]MSX-2 from adenosine A2A receptor in rat brain striatum relative to control; format: tissue-based; parameters: concentration or dose not given beside the values; settings: concentration not given here
Summary of the method: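 Radioligand binding to rat A2A receptors in rat brain striatal membrane preparations, reported as % inhibition of radioligand binding at the indicated concentration.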

Chain of Adenosine receptor A2a (Homo sapiens, UniProt P29274) (P29274 whole entry): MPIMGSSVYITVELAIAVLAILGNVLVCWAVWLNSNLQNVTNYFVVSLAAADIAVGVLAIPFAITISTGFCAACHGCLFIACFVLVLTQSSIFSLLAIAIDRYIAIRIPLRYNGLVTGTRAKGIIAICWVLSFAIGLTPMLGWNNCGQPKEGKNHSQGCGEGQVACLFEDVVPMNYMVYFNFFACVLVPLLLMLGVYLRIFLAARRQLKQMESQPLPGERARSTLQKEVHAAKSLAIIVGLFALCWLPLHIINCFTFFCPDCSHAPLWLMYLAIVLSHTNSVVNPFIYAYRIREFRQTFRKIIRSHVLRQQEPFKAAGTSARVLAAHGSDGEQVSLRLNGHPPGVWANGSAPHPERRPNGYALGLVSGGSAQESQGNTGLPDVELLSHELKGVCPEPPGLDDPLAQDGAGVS
Chain of Adenosine receptor A2a (Rattus norvegicus) (P30543 whole entry): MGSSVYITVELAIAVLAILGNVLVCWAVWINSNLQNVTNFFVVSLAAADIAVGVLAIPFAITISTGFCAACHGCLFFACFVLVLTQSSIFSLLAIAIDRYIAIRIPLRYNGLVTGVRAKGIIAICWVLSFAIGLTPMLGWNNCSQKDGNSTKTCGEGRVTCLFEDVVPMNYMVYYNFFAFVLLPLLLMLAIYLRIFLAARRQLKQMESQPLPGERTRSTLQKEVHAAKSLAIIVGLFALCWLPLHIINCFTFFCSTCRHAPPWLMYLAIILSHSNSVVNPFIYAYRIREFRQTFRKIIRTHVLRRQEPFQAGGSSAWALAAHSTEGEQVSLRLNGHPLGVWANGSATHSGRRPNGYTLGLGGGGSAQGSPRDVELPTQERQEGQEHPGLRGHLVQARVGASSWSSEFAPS
Chain of Adenosine receptor A2a (Rattus norvegicus, UniProt P30543) (P30543 whole entry): as above

Compound	Ki (Adenosine receptor A1 [1]) [µM]	IC50 [2] [µM]	Ki (Adenosine receptor A2a [3]) [µM]	inhibition at 10 µM [4] [%]	Ki (Adenosine receptor A2b) [µM]	Ki (Adenosine receptor A2a [5]) [µM]	Ki (Adenosine receptor A1 [6]) [µM]	Ki (Adenosine receptor A3) [µM]	inhibition [7] [%]	inhibition at 10 µM [8] [%]	IC50 [9] [µM]	inhibition [10] [%]	inhibition [11] [%]	inhibition [12] [%]
C#CCn1c(=O)c2c(nc3n2CCCN3Cc2cccs2)n(C)c1=O	0.114	10	0.259	0	1.74	0.626	0.41	> 10	30	51	> 10	–	–	–
COc1ccc(CN2CCN(C(=O)CN3CCCn4c3nc3c4c(=O)n(C)c(=O)n3C)CC2)cc1	> 1.5	> 10	> 10	–	> 1	–	–	> 10	15	30	–	-8	0	41
CCn1c(=O)c2c(nc3n2CCCN3CCc2ccc(OC)cc2)n(CC)c1=O	> 10	4.76	0.624	2	> 1	2.53	–	6.32	–	–	> 10	29	20	–
C#CCn1c(=O)c2c(nc3n2CCCN3Cc2ccccc2OC)n(C)c1=O	1.06	1.8	0.641	4	> 1	0.417	0.605	4.41	–	–	> 10	16	–	–
Cn1c(=O)c2c(nc3n2CCCN3c2cc(Cl)cc(Cl)c2)n(C)c1=O	> 10	> 10	5.54	–	> 1	4.61	–	> 10	21	58	–	11	21	–
Cn1c(=O)c2c(nc3n2CCCN3Cc2cc(Cl)cc(Cl)c2)n(C)c1=O	0.165	0.193	1.64	1	> 1	3.78	1.7	> 10	14	–	> 10	4	–	–
CCCn1c(=O)c2c(nc3n2CCCN3CC(=O)N2CCN(c3ccccc3)CC2)n(CCC)c1=O	> 1.5	10	> 10	–	> 1	–	–	2.45	–	46	–	6	18	27
C#CCn1c(=O)c2c(nc3n2CCCN3CC2CCCO2)n(C)c1=O (stereo not drawn)	0.169	> 10	1.43	–	> 1	1.11	1.15	> 10	9	30	–	6	–	–
CCn1c(=O)c2c(nc3n2CCCN3CCN2CCCCC2)n(CC)c1=O	1.07	> 10	> 10	–	> 0.3	–	–	> 1	13	34	–	2	–	44
CCCn1c(=O)c2c(nc3n2CCCN3CCC(=O)N2CCN(c3ccccc3)CC2)n(CCC)c1=O	> 1.5	> 10	> 10	–	> 1	–	–	> 1	21	30	–	-5	5	14
CCCn1c(=O)c2c(nc3n2CCCN3CC(=O)N2CCN(Cc3ccc(OC)cc3)CC2)n(CCC)c1=O	> 1.5	> 10	> 10	–	> 1	–	–	1.6	–	30	–	4	18	33
C#CCn1c(=O)c2c(nc3n2CCCN3CC2CCCCC2)n(C)c1=O	0.219	> 10	0.498	–	> 1	0.51	1.87	> 0.1	5	33	–	-5	–	–
C#CCn1c(=O)c2c(nc3n2CCCN3C2CCN(Cc3ccccc3)CC2)n(C)c1=O	> 10	> 10	2.47	–	> 1	0.628	–	> 1	3	22	–	-2	32	–
C#CCn1c(=O)c2c(nc3n2CCCN3Cc2cccc(OC)c2)n(C)c1=O	0.227	10	0.696	5	–	0.322	1.33	–	–	51	> 10	8	–	–
C#CCn1c(=O)c2c(nc3n2CCCN3Cc2ccccc2)n(C)c1=O	0.135	3.76	0.533	5	3.52	0.253	0.249	> 10	34	–	> 10	–	–	–
